# Results reported in ChEMBL document CHEMBL1153525, “Adenosine A2A receptor-antagonist/dopamine D2 receptor-agonist bivalent ligands as pharmacological tools to detect A2A-D2 receptor heteromers” (J Med Chem, 2009).
# Active and inactive are the calls of the source. The rule behind the calls is not given here.
# What was measured:
# [1] = biological target: Adenosine A2A receptor (Homo sapiens) (UniProt P29274); assay: Displacement of [3H]ZM241385 from human A2aR/D2R (long isoform) heteromer expressed in mouse Ltk cells by scintillation counting; assay type: cell-based
# Method in brief: (§1)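 Mouse Ltk fibroblasts were transiently transfected with human A2AR, human D2R (long isoform) or both, and membranes were prepared 48 h later. Membranes were incubated 2 h at 25 °C in 50 mM Tris-HCl pH 7.4 with 10 mM MgCl2 and 2 U/mL ADA, plus 2.1 nM [3H]ZM241385 or 1.9 nM [3H]YM09151-2 and 1 μM test compound. Bound ligand was counted after filtration and expressed as % of specific binding without displacer; three independent experiments.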
# Target sequence in this assay (P29274 whole entry, canonical isoform): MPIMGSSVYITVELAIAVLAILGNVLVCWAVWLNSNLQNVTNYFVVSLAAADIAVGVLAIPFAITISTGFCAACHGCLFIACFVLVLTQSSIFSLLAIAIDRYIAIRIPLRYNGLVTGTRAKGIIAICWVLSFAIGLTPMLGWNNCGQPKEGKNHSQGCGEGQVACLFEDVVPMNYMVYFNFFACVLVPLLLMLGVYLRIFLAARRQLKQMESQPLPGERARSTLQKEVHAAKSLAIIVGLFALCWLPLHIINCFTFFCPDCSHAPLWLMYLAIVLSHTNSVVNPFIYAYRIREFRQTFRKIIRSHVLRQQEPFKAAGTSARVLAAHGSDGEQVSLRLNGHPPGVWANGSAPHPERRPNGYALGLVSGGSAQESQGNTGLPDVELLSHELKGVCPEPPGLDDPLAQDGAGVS
# [2] = biological target: Adenosine A2A receptor (Homo sapiens) (UniProt P29274); assay: Displacement of [3H]ZM241385 from human A2aR/D2R (long isoform) coexpressed in mouse Ltk cells by scintillation counting; assay type: cell-based; method in brief: as §1
# Target sequence in this assay (P29274 whole entry, canonical isoform): as above
# [3] = test system: Dopamine D2 receptor (Homo sapiens); assay: Displacement of [3H]YM09151-2 from human A2aR/D2R (long isoform) heteromer expressed in mouse Ltk cells by scintillation counting
# [4] = biological target: Adenosine A2A receptor (Homo sapiens) (UniProt P29274); assay: Displacement of [3H]ZM241385 from human A2aR expressed in mouse Ltk cells by scintillation counting relative to control; assay type: cell-based; method in brief: as §1
# Target sequence in this assay (P29274 whole entry, canonical isoform): as above
# [5] = biological target: D(2) dopamine receptor (Homo sapiens) (UniProt P14416); assay: Displacement of [3H]YM09151-2 from human D2R expressed in mouse Ltk cells by scintillation counting relative to control; assay type: cell-based; method in brief: as §1
# [6] = biological target: Adenosine A2A receptor (Homo sapiens) (UniProt P29274); assay: Displacement of [3H]ZM241385 from human A2AR expressed in mouse Ltk cells at 1 uM by scintillation counting relative to control
# Target sequence in this assay (P29274 whole entry, looked up, canonical isoform): as the sequence (P29274 whole entry, canonical isoform) above
# [7] = Displacement of [3H]YM09151-2 from D2R (long isoform) dimer in lamb striatum membrane high affinity macroscopic equilibrium dissociation constant by scintillation counting; assay type: cell membranes, Ovis aries
# Method in brief: (§2)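 Lamb striatal membranes (0.3-0.5 mg protein/mL) were incubated 2 h at 25 °C in 50 mM Tris-HCl pH 7.4 with 10 mM MgCl2 and 2 U/mL ADA. Radioligand was 2.1 nM [3H]ZM241385 (A2AR) or 0.9 nM [3H]YM09151-2 (D2R), against 11 competitor concentrations from 0.1 nM to 50 μM in triplicate. Nonspecific binding used 50 μM unlabeled radioligand. After GF/C filtration, counts were fitted to a two-state dimer model for KDB1 and KDB2; three experiments.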
# [8] = Displacement of [3H]YM09151-2 from D2R (long isoform) dimer in lamb striatum membrane low affinity macroscopic equilibrium dissociation constant by scintillation counting; assay type: cell membranes, Ovis aries; method in brief: as §2
# [9] = biological target: Adenosine A2A receptor (Homo sapiens) (UniProt P29274); assay: Displacement of [3H]ZM241385 from human A2aR expressed in mouse Ltk cells at 1 uM by scintillation counting relative to control; assay type: cell-based; method in brief: as §1
# Target sequence in this assay (P29274 whole entry, canonical isoform): as above
# [10] = Displacement of [3H]ZM241385 from A2aR dimer in lamb striatum membrane assessed as high affinity macroscopic equilibrium dissociation constant by scintillation counting; assay type: cell membranes, Ovis aries; method in brief: as §2
# Chain of D(2) dopamine receptor (Homo sapiens) (P14416 whole entry): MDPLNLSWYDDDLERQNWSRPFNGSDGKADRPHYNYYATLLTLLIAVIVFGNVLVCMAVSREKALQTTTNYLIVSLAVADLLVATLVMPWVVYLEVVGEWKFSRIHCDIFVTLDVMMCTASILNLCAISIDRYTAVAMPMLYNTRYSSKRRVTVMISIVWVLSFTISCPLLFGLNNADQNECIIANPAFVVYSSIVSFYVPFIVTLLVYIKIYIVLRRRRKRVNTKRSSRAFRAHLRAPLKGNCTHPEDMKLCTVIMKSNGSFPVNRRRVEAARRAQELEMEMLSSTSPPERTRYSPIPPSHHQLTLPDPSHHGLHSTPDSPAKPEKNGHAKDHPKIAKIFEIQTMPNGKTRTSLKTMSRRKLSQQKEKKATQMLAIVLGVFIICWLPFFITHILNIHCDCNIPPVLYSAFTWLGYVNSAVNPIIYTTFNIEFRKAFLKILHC
Activity [1],Activity [2],Activity [3],Ki [7] [nM],Ki [8] [nM],Ki [10] [nM],SMILES,also measured
–,–,Active,11,15000,–,CCCN(CCc1ccc(NC(=O)CCC(N)C(=O)NCCCCC(NC(=O)CCC(=O)NCCOCCOCCNC(=O)C(CCCCNC(C)=O)NC(C)=O)C(N)=O)cc1)C1CCc2c(O)cccc2C1 (stereo not given),Activity [4]: inactive; Activity [5]: inactive; Activity [6]: Active; Activity [9]: Active
–,–,Active,13,9000,–,CCCN(CCc1ccc(NC(=O)CCC(N)C(=O)NCCCCC(NC(=O)CCC(=O)NCCOCCOCCNC(=O)CCC(=O)NCCOCCOCCNC(=O)CCC(=O)NCCOCCOCCNC(=O)C(CCCCNC(C)=O)NC(C)=O)C(N)=O)cc1)C1CCc2c(O)cccc2C1 (stereo not given),Activity [4]: inactive; Activity [5]: inactive; Activity [6]: Active; Activity [9]: Active
Active,Active,Active,–,–,–,CCCN(CCc1ccc(NC(=O)CCC(N)C(=O)NCCCCC(NC(=O)CCC(=O)NCCOCCOCCNC(=O)CCC(=O)NCCOCCOCCNC(=O)CCC(=O)NCCOCCOCCNC(=O)CCC(=O)NCCOCCOCCNC(=O)C(CCCCNC(=O)C(N)CCCCNC(=O)COc2ccc(-c3nc4c([nH]3)c(=O)n(CCC)c(=O)n4CCC)cc2)NC(C)=O)C(N)=O)cc1)C1CCc2c(O)cccc2C1 (stereo not given),–
–,–,–,–,–,246,CCCn1c(=O)c2[nH]c(-c3ccc(OCC(=O)NCCCCC(N)C(=O)NCCCCC(NC(C)=O)C(=O)NCCOCCOCCNC(=O)CCC(=O)NC(CCCCNC(C)=O)C(N)=O)cc3)nc2n(CCC)c1=O (stereo not given),Activity [5]: inactive; Activity [6]: Active; Activity [9]: Active
–,–,Active,–,–,–,CCCN(CCc1ccc(NC(=O)CCC(N)C(=O)NCCCCC(NC(=O)CCC(=O)NCCOCCOCCNC(=O)CCC(=O)NCCOCCOCCNC(=O)CCC(=O)NCCOCCOCCNC(=O)CCC(=O)NCCOCCOCCNC(=O)CCC(=O)NCCOCCOCCNC(=O)CCC(=O)NCCOCCOCCNC(=O)C(CCCCNC(C)=O)NC(C)=O)C(N)=O)cc1)C1CCc2c(O)cccc2C1 (stereo not given),–
–,–,Active,–,–,–,CCCN(CCc1ccc(NC(=O)CCC(N)C(=O)NCCCCC(NC(=O)CCC(=O)NCCOCCOCCNC(=O)CCC(=O)NCCOCCOCCNC(=O)CCC(=O)NCCOCCOCCNC(=O)CCC(=O)NCCOCCOCCNC(=O)CCC(=O)NCCOCCOCCNC(=O)C(CCCCNC(C)=O)NC(C)=O)C(N)=O)cc1)C1CCc2c(O)cccc2C1 (stereo not given),–
–,–,–,–,–,364,CCCn1c(=O)c2[nH]c(-c3ccc(OCC(=O)NCCCCC(N)C(=O)NCCCCC(NC(C)=O)C(=O)NCCOCCOCCNC(=O)CCC(=O)NCCOCCOCCNC(=O)CCC(=O)NCCOCCOCCNC(=O)CCC(=O)NC(CCCCNC(C)=O)C(N)=O)cc3)nc2n(CCC)c1=O (stereo not given),Activity [6]: Active; Activity [9]: Active
Active,Active,Active,1,9000,55,CCCN(CCc1ccc(NC(=O)CCC(N)C(=O)NCCCCC(NC(=O)C(CCCCNC(=O)C(N)CCCCNC(=O)COc2ccc(-c3nc4c([nH]3)c(=O)n(CCC)c(=O)n4CCC)cc2)NC(C)=O)C(N)=O)cc1)C1CCc2c(O)cccc2C1 (stereo not given),–
–,–,Active,4,9000,–,CCCN(CCc1ccc(NC(=O)CCC(N)C(=O)NCCCCC(NC(=O)C(CCCCNC(C)=O)NC(C)=O)C(N)=O)cc1)C1CCc2c(O)cccc2C1 (stereo not given),–

# More lines, now with the values behind:
SMILES,Activity [1],Activity [2],Activity [3],Ki [7] [nM],Ki [8] [nM],Ki [10] [nM],also measured
CCCN(CCc1ccc(NC(=O)CCC(N)C(=O)NCCCCC(NC(=O)CCC(=O)NCCOCCOCCNC(=O)CCC(=O)NCCOCCOCCNC(=O)CCC(=O)NCCOCCOCCNC(=O)CCC(=O)NCCOCCOCCNC(=O)CCC(=O)NCCOCCOCCNC(=O)C(CCCCNC(=O)C(N)CCCCNC(=O)COc2ccc(-c3nc4c([nH]3)c(=O)n(CCC)c(=O)n4CCC)cc2)NC(C)=O)C(N)=O)cc1)C1CCc2c(O)cccc2C1 (stereo not given),Active,Active,Active,–,–,–,–
CCCN(CCc1ccc(NC(=O)CCC(N)C(=O)NCCCCC(NC(=O)CCC(=O)NCCOCCOCCNC(=O)CCC(=O)NCCOCCOCCNC(=O)C(CCCCNC(=O)C(N)CCCCNC(=O)COc2ccc(-c3nc4c([nH]3)c(=O)n(CCC)c(=O)n4CCC)cc2)NC(C)=O)C(N)=O)cc1)C1CCc2c(O)cccc2C1 (stereo not given),Active,Active,Active,1.1,1400,80,–
CCCn1c(=O)c2[nH]c(-c3ccc(OCC(=O)NCCCCC(N)C(=O)NCCCCC(NC(C)=O)C(=O)NCCOCCOCCNC(=O)CCC(=O)NCCOCCOCCNC(=O)CCC(=O)NC(CCCCNC(C)=O)C(N)=O)cc3)nc2n(CCC)c1=O (stereo not given),–,–,–,–,–,268,–
CCCn1c(=O)c2[nH]c(-c3ccc(OCC(=O)NCCCCC(N)C(=O)NCCCCC(NC(C)=O)C(=O)NC(CCCCNC(C)=O)C(N)=O)cc3)nc2n(CCC)c1=O (stereo not given),58%,–,–,–,–,160,–
CCCN(CCc1ccc(NC(=O)CCC(N)C(=O)NCCCCC(NC(=O)CCC(=O)NCCOCCOCCNC(=O)CCC(=O)NCCOCCOCCNC(=O)C(CCCCNC(C)=O)NC(C)=O)C(N)=O)cc1)C1CCc2c(O)cccc2C1 (stereo not given),–,–,Active,11,12000,–,–
CCCN(CCc1ccc(NC(=O)CCC(N)C(=O)NCCCCC(NC(=O)CCC(=O)NCCOCCOCCNC(=O)CCC(=O)NCCOCCOCCNC(=O)CCC(=O)NCCOCCOCCNC(=O)CCC(=O)NCCOCCOCCNC(=O)CCC(=O)NCCOCCOCCNC(=O)CCC(=O)NCCOCCOCCNC(=O)C(CCCCNC(=O)C(N)CCCCNC(=O)COc2ccc(-c3nc4c([nH]3)c(=O)n(CCC)c(=O)n4CCC)cc2)NC(C)=O)C(N)=O)cc1)C1CCc2c(O)cccc2C1 (stereo not given),Active,Active,Active,–,–,–,–
CCCN(CCc1ccc(NC(=O)CCC(N)C(=O)NCCCCC(NC(=O)CCC(=O)NCCOCCOCCNC(=O)CCC(=O)NCCOCCOCCNC(=O)CCC(=O)NCCOCCOCCNC(=O)CCC(=O)NCCOCCOCCNC(=O)C(CCCCNC(C)=O)NC(C)=O)C(N)=O)cc1)C1CCc2c(O)cccc2C1 (stereo not given),–,–,Active,–,–,–,–
CCCN(CCc1ccc(NC(=O)CCC(N)C(=O)NCCCCC(NC(=O)CCC(=O)NCCOCCOCCNC(=O)CCC(=O)NCCOCCOCCNC(=O)CCC(=O)NCCOCCOCCNC(=O)CCC(=O)NCCOCCOCCNC(=O)CCC(=O)NCCOCCOCCNC(=O)CCC(=O)NCCOCCOCCNC(=O)CCC(=O)NCCOCCOCCNC(=O)C(CCCCNC(=O)C(N)CCCCNC(=O)COc2ccc(-c3nc4c([nH]3)c(=O)n(CCC)c(=O)n4CCC)cc2)NC(C)=O)C(N)=O)cc1)C1CCc2c(O)cccc2C1 (stereo not given),Active,Active,Active,–,–,–,Activity [5]: inactive
CCCN(CCc1ccc(NC(=O)CCC(N)C(=O)NCCCCC(NC(=O)CCC(=O)NCCOCCOCCNC(=O)CCC(=O)NCCOCCOCCNC(=O)CCC(=O)NCCOCCOCCNC(=O)CCC(=O)NCCOCCOCCNC(=O)CCC(=O)NCCOCCOCCNC(=O)CCC(=O)NCCOCCOCCNC(=O)CCC(=O)NCCOCCOCCNC(=O)C(CCCCNC(C)=O)NC(C)=O)C(N)=O)cc1)C1CCc2c(O)cccc2C1 (stereo not given),–,–,Active,–,–,–,–
CCCn1c(=O)c2[nH]c(-c3ccc(OCC(=O)NCCCCC(N)C(=O)NCCCCC(NC(C)=O)C(=O)NCCOCCOCCNC(=O)CCC(=O)NCCOCCOCCNC(=O)CCC(=O)NCCOCCOCCNC(=O)CCC(=O)NCCOCCOCCNC(=O)CCC(=O)NCCOCCOCCNC(=O)CCC(=O)NCCOCCOCCNC(=O)CCC(=O)NCCOCCOCCNC(=O)CCC(=O)NC(CCCCNC(C)=O)C(N)=O)cc3)nc2n(CCC)c1=O (stereo not given),17%,–,–,–,–,–,–
